# ERp5 inh: blocks human ERp5 reductase activity on insulin; 350,000 compounds, 0.05% hits; Q15084; ERp5 insulin aggregation, absorbance 650 nm, 90 min; inhibition, % at 9.99 µM;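 active = mean replicate inhibition above about 25%, with every replicate also reaching it, limit read from the data, passing the limit was not always enough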
# CAL PDZ FP-1: blocks peptide binding to human CAL PDZ domain; Q9HD26; purified CAL PDZ, TMR-peptide fluorescence polarization, 1 h; inhibition, % at 20 µM; 330,000 compounds, 0.02% hits; AID 504414;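 active = highest replicate inhibition of at least 40%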
#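 Material: tagged CAL PDZ domain; buffer or medium: 25 mM sodium phosphate pH 7.4, 150 mM NaCl, TCEP, IgG, Thesit; compound dosing: single point, 20 µM; schedule: 1 h incubation at room temperature before polarization reading; measured by: FP readout, S and P plane fluorescence; read-out basis: percent inhibition from loss of millipolarization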
# PDI inh: blocks human protein disulfide isomerase activity; P07237; PDI insulin aggregation turbidity, A650, 90 min; inhibition, % at 10 µM; 350,000 compounds, 0.052% hits; AID 588391;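 active = mean inhibition across replicates of 30% or more, whatever share of single replicates reach that level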
# Rin1-Abl PPI inh: inhibitors of human Rin1-Abl protein interaction. P00519+Q13671. 360,000 compounds, 0.4% hits. TR-FRET Rin1/Abl binding, biochemical. AID 588664. inhibition, % at 7.35 µM; in the data active = inhibition above about 5%, passing the limit was not always enough
# ERAP1 inh: inhibitors of human ERAP1 aminopeptidase | recombinant ERAP1, Leu-AMC fluorescence, 60 min | inhibition, % at 10.7 µM | 340,000 compounds, 0.15% hits;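 active = mean replicate inhibition of at least 30%, or all replicates individually reaching that 30% level; inactive = mean below 30% and not every replicate reaching it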
# Target sequence (Q9NZ08 whole entry, looked up): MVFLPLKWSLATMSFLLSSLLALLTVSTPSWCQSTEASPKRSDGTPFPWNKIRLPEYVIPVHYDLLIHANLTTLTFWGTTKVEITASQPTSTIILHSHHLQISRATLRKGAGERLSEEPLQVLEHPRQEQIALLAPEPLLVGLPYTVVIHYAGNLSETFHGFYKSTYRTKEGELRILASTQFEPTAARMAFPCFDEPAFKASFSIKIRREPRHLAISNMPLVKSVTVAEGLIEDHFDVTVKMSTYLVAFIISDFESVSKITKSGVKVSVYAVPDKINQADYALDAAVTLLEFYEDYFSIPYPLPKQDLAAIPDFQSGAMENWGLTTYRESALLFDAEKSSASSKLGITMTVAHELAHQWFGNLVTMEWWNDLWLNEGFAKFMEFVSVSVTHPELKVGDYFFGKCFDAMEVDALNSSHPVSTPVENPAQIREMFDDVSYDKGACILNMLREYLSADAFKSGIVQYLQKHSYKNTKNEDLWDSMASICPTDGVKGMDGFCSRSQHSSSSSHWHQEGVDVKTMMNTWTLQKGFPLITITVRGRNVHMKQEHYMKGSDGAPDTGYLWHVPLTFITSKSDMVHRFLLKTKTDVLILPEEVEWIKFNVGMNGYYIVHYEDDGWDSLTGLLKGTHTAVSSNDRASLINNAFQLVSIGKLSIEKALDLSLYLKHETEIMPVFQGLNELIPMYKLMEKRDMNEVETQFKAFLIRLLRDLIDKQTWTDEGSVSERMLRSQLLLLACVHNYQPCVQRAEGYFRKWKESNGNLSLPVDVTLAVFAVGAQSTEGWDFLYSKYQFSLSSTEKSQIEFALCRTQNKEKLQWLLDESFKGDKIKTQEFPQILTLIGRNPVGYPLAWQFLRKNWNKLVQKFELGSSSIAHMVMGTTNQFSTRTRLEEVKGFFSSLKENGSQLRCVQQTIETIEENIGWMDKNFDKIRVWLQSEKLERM
# CAL PDZ FP-2: inhibitors of human CAL PDZ peptide binding. Q9HD26. purified CAL PDZ, TMR-peptide fluorescence polarization, 1 h. inhibition, % at 24.9 µM. 300,000 compounds, 0.92% hits. AID 602252;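 active = mean inhibition of at least 30% with at least half of replicates also reaching 30%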
# A number is an active result; 0 = inactive; - = no result given; + = active, no number. The list is not random: actives were taken first. Their share in the collection is about 1.1%.
SMILES,ERp5 inh,CAL PDZ FP-1,PDI inh,Rin1-Abl PPI inh,ERAP1 inh,CAL PDZ FP-2
CC1(c2ccc3c(c2)OCO3)NC(=O)N(CC(=O)Nc2ccccc2[N+](=O)[O-])C1=O (centres undefined),0,0,0,0,0,46
COC(=O)c1ccc(NC(=O)c2c(C(=O)Nc3ccccc3)sc3nc(C)cc(=O)n23)cc1,0,0,0,0,0,99
COc1ccc(CNC(=O)N(C)C[C@@H]2OCc3ccccc3-c3ccccc3C(=O)N([C@@H](C)CO)C[C@H]2C)cc1,0,-,-,-,0,-
CCOc1ccc(NC(=O)CSc2nnnn2-c2ccc(C(N)=O)cc2)cc1,0,-,0,0,0,66
Cc1cccc(/C=N/NC(=O)c2cc(C)nc3ccccc23)n1,0,0,0,0,0,151
Cc1ccc(S(=O)(=O)N(C)C[C@@H]2OCCCC[C@H](C)Oc3ccc(NC(=O)CCC(F)(F)F)cc3C(=O)N([C@H](C)CO)C[C@@H]2C)cc1,0,-,-,-,0,-
COCCCNC(=O)/C(C#N)=C1\N=C(NC(=O)c2cccs2)c2ccccc21,0,0,0,0,54,0
COc1ccc2c3c([nH]c2c1)[C@@H](CO)N(C(C)=O)CC31CCN(C(=O)Nc2ccccc2F)CC1,0,-,-,-,0,-
CC(=O)Nc1ccc(Oc2nc(-c3cccnc3)nc3sc4c(c23)CCCC4)cc1,-,0,0,0,-,67
CN(CC(=O)NCC(=O)Nc1ccc(F)cc1)CC(=O)Nc1ccc(Cl)c(C(F)(F)F)c1,0,0,0,0,0,46.7
O=C(c1ccccn1)N1C[C@@H]2[C@H](c3ccccc31)[C@H](CO)N2C(=O)Nc1ccccc1Cl,0,-,-,-,0,-
NC(=O)c1ccc(NC(=O)COC(=O)C2CCN(S(=O)(=O)c3cccs3)CC2)cc1,0,0,0,0,0,130
C[C@@H]1CN([C@@H](C)CO)C(=O)c2cc(NC(=O)Cc3ccccc3)ccc2O[C@@H](C)CCCCO[C@@H]1CN(C)C(=O)c1ccncc1,0,-,-,-,0,-
S=c1nc[nH]c2c1ncn2-c1ccccc1,0,0,0,0,0,48
C[C@H](CO)N1C[C@H](C)[C@H](CN(C)Cc2ccccn2)Oc2cc(-c3ccccc3)ccc2S1(=O)=O,0,-,-,-,0,-
CC(C)C(C)(C#N)NC(=O)CSc1nnc(-c2ccncc2)n1Cc1ccccc1 (centres undefined),-,0,0,0,-,35.1
CC(C)c1ccc(OC(=O)c2cccc(S(=O)(=O)N3CCN(C)CC3)c2)cc1,0,0,0,0,106,0
NC(=O)NCC(=O)N1CCC(C(O)(c2ccccc2)c2ccccc2)CC1,0,0,0,0,0,79
Cc1onc(-c2c(Cl)cccc2Cl)c1C(=O)N1CCN(c2ncccn2)CC1,0,0,0,0,0,51
CC(=O)N1[C@@H](CO)[C@@H](c2ccccc2)C12CN(Cc1cc(F)ccc1F)C2,0,-,-,-,0,-
Cc1nnc(N/N=C/c2ccc(-c3ccc(Br)cc3)o2)n1N,0,0,0,0,0,-
Cc1ccc(-c2n[nH]c(=O)c3ccccc23)cc1S(=O)(=O)NCCN1CCOCC1,-,-,0,0,-,42.3
COc1ccc2c3c(n(C)c2c1)[C@H](CO)N(C(=O)Nc1ccc(F)cc1)CC31CCN(S(=O)(=O)c2cn(C)cn2)CC1,0,-,-,-,0,-
O=C(CSc1nnnn1-c1ccccc1)c1ccc(O)cc1O,0,0,0,0,0,43
O=C(C1CCC(=O)N(C2CCCCCC2)C1)N1CCN(c2ccccc2Cl)CC1 (centres undefined),0,0,0,0,0,0
SMILES,ERp5 inh,CAL PDZ FP-1,PDI inh,Rin1-Abl PPI inh,ERAP1 inh,CAL PDZ FP-2
COc1ccccc1C#Cc1ccc([C@H]2[C@@H](CO)N3CCCCN(C(=O)C4CCCC4)C[C@@H]23)cc1,0,-,-,-,0,-
CCOC(=O)Cc1csc(SCC(=O)Nc2ccc3[nH]c(=O)[nH]c3c2)n1,0,0,0,0,0,0
COC(=O)C(C)Sc1n[nH]c(=S)s1 (centres undefined),-,0,0,0,-,0
O=C(CSc1n[nH]c(-c2ccncc2)n1)NC1CCS(=O)(=O)C1 (centres undefined),-,-,0,0,-,0
O=c1c(O)c(-c2ccccc2)oc2cc(O)cc(O)c12,0,0,-,0,-,0
O=C(O)[C@@H]1[C@@H](CO)[C@@H]2Cn3c(ccc(-c4cncnc4)c3=O)[C@@H]2N1C(=O)C1CCCCC1,0,-,-,-,0,-
CCN(CC)CCNc1ncnc2c1sc1nc(N3CCOCC3)c3c(c12)CC(C)(C)SC3,-,0,0,17.5,-,0
O=C(Oc1coc(CSc2ncccn2)cc1=O)c1ccccc1[N+](=O)[O-],0,0,0,0,0,82
O=C(CN1C(=O)C2CC=CCC2C1=O)Nc1nc2ccccc2[nH]1 (centres undefined),-,-,0,0,-,46.9
O=C(Nc1ccccc1N1CCCCC1)c1ccc(Cl)c([N+](=O)[O-])c1,0,0,0,0,0,-
CC(=O)N1CC(=O)N2[C@H](CO)[C@@H](c3ccc(-c4ccc(C)cc4)cc3)[C@H]2C1,0,-,-,-,0,-
O=C(Nc1ccc(F)cc1)N1C[C@H]2[C@@H](c3ccccc31)[C@H](CO)N2C(=O)c1cccnc1,0,-,-,-,-,-
C[C@@H]1CN([C@@H](C)CO)C(=O)c2cc(NS(=O)(=O)c3cccs3)ccc2O[C@@H]1CN(C)CC1CCCCC1,0,-,-,-,0,-
CN(C)C(=O)CN1C(=O)C2CC=C(Cl)CC2C1=O (centres undefined),0,0,0,0,0,32
C#CCOCCOCCOCCNc1nc(N2CCN(C(=O)CCCCCCCCCCNC(=O)[C@@H](CCSC)n3cc(CCO)nn3)CC2)nc(N2CCN(C(=O)CCCCCCCCCCNC(=O)[C@H]([C@@H](C)CC)n3cc(CCCCN=C(N)N)nn3)CC2)n1,-,0,0,24,-,0
COc1n[nH]c(C(=O)NCc2ccccc2)c1[N+](=O)[O-],0,0,0,0,0,0
O=C(CN1CCN(C(=O)C2CCCO2)CC1)Nc1ccc(Cl)cc1 (centres undefined),0,0,0,0,0,33
CC1(C)CC(=O)N(c2ccc(Cl)cc2Cl)C(=O)C1,0,0,0,0,0,61
Cc1ccc(S(=O)(=O)Nc2ccc3c(c2)C(=O)N([C@@H](C)CO)C[C@H](C)[C@H](CN(C)S(=O)(=O)c2ccccc2)O3)cc1,0,-,-,-,0,-
CCOc1ccccc1N1CCN(C(=O)C2=CC=CN3CCS(=O)(=O)N=C23)CC1,0,0,0,0,56,-
CN1C(=O)c2cc(NC(=O)Cc3cccs3)ccc2OC[C@@H]2O[C@@H](CC(=O)NCC3CC3)CC[C@H]21,0,-,-,-,0,-
CN1CCN(C(=O)[C@@H]2[C@@H](CO)[C@@H]3Cn4c(ccc(/C=C/c5ccccc5)c4=O)[C@@H]3N2CC2CC2)CC1,0,-,-,-,0,-
CC(=O)c1c(C)[nH]c(C(=O)COC(=O)c2c(-c3ccccc3)noc2C)c1C,0,0,0,0,0,64
CN(C)c1ccc2nc3ccc(=[N+](C)C)cc-3sc2c1,0,0,0,0,0,0
CCC(=NC)C1=C(O)CC(c2ccccc2)CC1=O (centres undefined),0,-,0,0,0,70.7
Cc1cc(F)ccc1NCc1ccc([N+](=O)[O-])cc1,0,0,0,0,0,46
